# This is a sample that favours compounds with a hit; in the whole collection about 1.9% have one here.
# Neddylation inh: cullin neddylation inhibition. TR-FRET cullin neddylation, biochemical. inhibition, % at 25 µM. actives 0.58% (n = 360,000). AID 651699; in the data active means inhibition above about 36%
# SR-BI DiI-HDL act: SR-BI HDL lipid transfer activation. CHO ldlA[mSR-BI] cells, DiI-HDL uptake fluorescence, 3 h; 100 = double the neutral-control signal. activation, % at 12.5 µM. AID 504775. actives 0.096% (n = 320,000);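 active means mean replicate activation of at least 60% and every replicate at or above 60%; inconclusive means mean or all-replicate condition met, but not both; inactive means mean below 60% and not all replicates reaching 60%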;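 further: 0% = median plate neutral-control signal and 100% = twice that signal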
#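 Test system: SR-BI-overexpressing, LDLR-lacking CHO cells; Medium: Ham's F12 with 0.5% BSA, HEPES 25 mM, pH 7.4; Schedule: 3 h, 37 °C; Technique: bottom-read fluorescence, 550/595 nm.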
# UBC13 inh: inhibitors of human UBC13 polyubiquitin chain formation | P61088 | TR-FRET | inhibition, % at 20 µM | actives 0.47% (n = 330,000) | AID 485273; in the data active means inhibition above about 45%, passing the limit was not always enough; inconclusive means no clear call, values can overlap the other calls
# SR-BI DiI inh: mouse SR-BI HDL lipid transfer inhibition; ldlA[mSR-BI] CHO cells, DiI-HDL uptake fluorescence, 3 h; inhibition, % at 12.5 µM; Q61009; actives 0.96% (n = 320,000);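 active means mean replicate inhibition of at least 70% and a set share of replicates each scoring 70 or more; inconclusive means meets just one of the two criteria; inactive means fails both criteria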;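 further: 0% = median of neutral control wells and 100% = median of positive control wells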
# Target sequence (Q61009 whole entry, looked up): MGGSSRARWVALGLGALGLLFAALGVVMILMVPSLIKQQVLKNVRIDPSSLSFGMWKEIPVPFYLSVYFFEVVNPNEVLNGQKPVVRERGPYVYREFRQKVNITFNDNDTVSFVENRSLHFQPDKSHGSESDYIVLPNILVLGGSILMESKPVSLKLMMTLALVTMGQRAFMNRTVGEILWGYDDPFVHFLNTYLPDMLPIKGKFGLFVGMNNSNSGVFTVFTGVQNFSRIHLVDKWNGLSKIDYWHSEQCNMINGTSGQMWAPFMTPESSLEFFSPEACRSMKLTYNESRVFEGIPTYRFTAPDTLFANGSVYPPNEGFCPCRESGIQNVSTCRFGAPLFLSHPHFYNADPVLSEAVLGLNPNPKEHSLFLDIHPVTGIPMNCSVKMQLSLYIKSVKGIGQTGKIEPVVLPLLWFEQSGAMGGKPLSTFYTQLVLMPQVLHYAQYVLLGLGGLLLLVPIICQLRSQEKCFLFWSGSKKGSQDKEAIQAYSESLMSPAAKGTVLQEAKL
# DiI quench: quenches DiI-HDL fluorescence, an SR-BI assay artifact; actives 20% (n = 470); shares compounds with SR-BI DiI inh; AC50, µM (doses to about 35 µM), for the others: top-dose activity change, negative = quenching; cell-free DiI-HDL fluorescence quenching, 30 min; AID 540326;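 active means quenching, a falling signal, with AC50 below a set limit tied to the top valid dose, actives reach about 32 µM in these data; inconclusive means no clear call, values can overlap the other calls; inactive means rising signal, and the rest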
# Starred values were filed as active, the others as inactive; ? = inconclusive; / = not tested or not shown; ! = not active in a repeat.
SMILES,Neddylation inh,SR-BI DiI-HDL act,UBC13 inh,SR-BI DiI inh,DiI quench
Fc1ccc(NC(=S)NN=Cc2ccccc2Cl)cc1,-23,-18,/,18,/
Cc1ccc(NC(=O)c2ccc3c(c2)CCN3S(C)(=O)=O)cc1C,4,-70,-1,?,0%
Cc1nc2c(cnn2-c2ccccc2Cl)c(=O)n1-c1ccc(N2CCC(C)CC2)cc1,14,-72,4,72*,-12%
O=C(N[C@@H]1C/C=C\C[C@@H](CC(=O)N(CCO)Cc2ccccc2)C(=O)NCCOC1=O)OCC1c2ccccc2-c2ccccc21,-15,-78,13,78*,-9%
CCOc1ccc(C(=O)NCC(=O)NCC(c2ccc(OC)cc2)N2CCOCC2)cc1OCC (stereo not given),15,-16,12,16,/
COc1cccc(-c2csc(N3CCN(C(=S)Nc4cccc(C)c4)CC3)n2)c1,-16,-90,-6,90*,-10%
CCOc1ccc(CCNC(=O)C2CC(=O)N(c3ccccc3OCC)C2)cc1OCC (stereo not given),9,-79,0,79*,-1%
C[C@@H]1COC(=O)[C@H](NC(=O)OCC2c3ccccc3-c3ccccc32)C/C=C\C[C@@H](CC(=O)N[C@@H](CO)Cc2ccccc2)C(=O)N1,0,-84,22,84*,-5%
COc1ccc(Nc2nnc(-c3ccc(C(N)=O)cc3)c3ccccc23)cc1,0,-66,-11,66,/
CCOC(=O)C1CCN(C(=O)Cn2nc(C)n3nc(-c4ccc(OC)cc4)cc3c2=O)CC1,/,-61,9,61,-1%
CCCOc1ccc(C(=O)Nc2ccc(S(=O)(=O)N3C[C@@H]4C[C@@H](C3)c3cccc(=O)n3C4)cc2)cc1,0,-57,16,57,3%
O=C(/C=C/c1ccco1)Nc1cccc(NC(=O)/C=C/c2ccco2)n1,27,-8,-7,8,-6%
O=C(Nc1ccccc1F)c1ccc2c(c1)CCN2S(=O)(=O)c1ccccc1,1,-53,10,53,-1%
COc1ccc(-c2c(-c3cc(OC)cc(OC)c3)n(C)c3ccc(-c4ccc5c(c4)OCCO5)cc23)cc1,-73,5,?,-2,/
CCOc1ncccc1C(=O)OCC(=O)NC1CCCCC1,-8,14,0,-14,/
COc1cc(C(=O)O/N=C2/C=C(C)C(=O)C=C2C)cc(OC)c1OC,-119,-12,-15,12,/
CC(OC(=O)c1cc(S(=O)(=O)N2CCOCC2)ccc1F)C(=O)NC1CCCCC1C (stereo not given),0,-21,2,21,/
COc1ccc(-c2nc(CCl)cs2)cc1OC,30,15,2,-15,/
CCc1nc2ccc(C(=O)NC3CCC(C)CC3)cc2nc1CC (stereo not given),-19,-36,-18,36,/
CCC(C)C1/C=C\CC(NC(=O)OCC2c3ccccc3-c3ccccc32)CC(=O)N1Cc1ccccc1 (stereo not given),-28,-75,/,75*,-2%
Cc1cc(CN(C)C(=O)C2CCC(=O)N(CCc3cccc(F)c3)C2)on1 (stereo not given),-6,12,4,-12,-6%
CCOC(=O)C1=C(CNCCOc2ccc(OC)cc2)NC(=O)NC1c1ccc2c(c1)OCO2 (stereo not given),6,-72,-6,?,-4%
COc1cccc(-c2csc(N3CCN(C(=O)NC45CC6CC(CC(C6)C4)C5)CC3)n2)c1,-14,17,-6,-17,-6%
COc1cc(OC)cc(-c2c(-c3cccs3)c3cc(-c4ccc(SC)cc4)ccc3n2C)c1,-68,-20,39,20,/
CCOC(=O)Cn1nc(-c2ccc(C)cc2)c2ccccc2c1=O,6,-12,0,12,/
SMILES,Neddylation inh,SR-BI DiI-HDL act,UBC13 inh,SR-BI DiI inh,DiI quench
Clc1ccc(-c2cc(-c3nnc4n3CCCCC4)c3ccccc3n2)cc1,-32,-83,-3,83*,1%
CN(C)c1ccc(C=c2c3ccccc3n3c2cc(-c2ccccc2)[n+]3C)cc1,-1,58,/,-58,/
COc1ccccc1C(=O)Nc1cc(Cl)ccc1O,14,-24,4,24,/
COc1ccc(NC(=O)C(NC(=O)Cc2cccs2)c2ccccc2)cc1 (stereo not given),4,2,5,-2,/
CCc1nc(N2CCN(C(=S)NCCCOC)CC2)c2c3c(sc2n1)CCCC3,-30,-88,5,88*,0%
Cc1cc(N2CCN(C(=O)c3ccco3)CC2)n2ncc(-c3ccccc3)c2n1,/,-78,3,78*,-9%
O=C(O)COc1ccccc1/C=N/NC(=O)c1ccc(F)cc1,8,8,-8,-8,/
CC(C)c1ccc(NC(=O)c2sccc2-n2cccc2)cc1,-9,-101,-4,101*,2%
CCOC(=O)c1c(Nc2nc(C)c(C(=O)NC)s2)sc(C)c1C,-1,-93,24,93*,-14%
COc1ccccc1-n1cnc2cc(NCc3ccco3)ccc21,9,-76,/,76*,-19%
O=C(OCc1ccccc1)N1CCC2CC1c1cc(-c3ccccc3)ccc12 (stereo not given),1,11,/,-11,-1%
COc1ccc(-c2[nH]c(-c3ccc(F)cc3)nc2SCC(=O)NC2CCCC2)cc1,22,-78,4,78*,26µM*
CCC(C(=O)NC1CCCC1)N(C(=O)Cn1nnc(-c2ccc(OC)c(OC)c2)n1)c1cccc(O)c1 (stereo not given),5,-28,5,28,0%
Cc1ccc(F)cc1NC(=O)C1C2CCC(O2)C1C(=O)O (stereo not given),5,24,-6,-24,-4%
O=C(Nc1ccc(F)cc1F)NC1CCCCCCC1,-2,35,10,-35,/
COc1cc(C(=S)N2CCCC2)ccc1OC(=O)c1ccc(Cl)cc1[N+](=O)[O-],-22,-112,-12,112*,-15%
Cc1cccc(-c2ccc3c(c2)C2CC3CCN2C(=O)OCc2ccccc2)c1 (stereo not given),-4,-85,/,85*,-2%
COC(=O)c1ccccc1COn1c(=O)c[n+]([O-])c2ccccc21,31,-13,-6,13,/
COc1ccc2c(c1)CC(C1(O)C(=O)N(C)c3ccccc31)C2=O (stereo not given),-7,-85,-3,85*,-5%
CC1(C)COC(c2ccc3c(c2)OCO3)OC1,1,-11,/,11,/
Cc1ccc(C)c(OCCC(=O)OCC(=O)Nc2cccc(S(=O)(=O)N3CCCC3)c2)c1,14,29,-5,-29,/
Cc1cc(C)cc(NC(=O)c2ccc3c(c2)CCN3S(C)(=O)=O)c1,6,-77,5,77*,3%
O=C(NNC(=S)NC(=O)c1ccccc1)c1ccc([N+](=O)[O-])cc1,-15,6,-22,-6,/
O=NN(CC(=O)NNc1ccccc1)CC(=O)NNc1ccccc1,1,/,/,/,/
Cc1ccc2sc(=O)[nH]c2c1,2,-18,-1,18,/
COc1ccc(C(=O)N2CCN(c3ccc([N+](=O)[O-])c(NCCc4ccc(OC)c(OC)c4)c3)CC2)cc1,-23,-74,-18,?,3%

# Source: PubChem (several laboratories)
